Consider 15 molecules from ChEMBL document CHEMBL1131742, “Design of scytalone dehydratase inhibitors as rice blast fungicides: derivatives of norephedrine” (Bioorg Med Chem Lett, 1999).

One assay deals with rice. In words: Concentration that affords 90% control of blast disease on rice plants in greenhouse assay. The class given is functional. The procedure, abridged:
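Foliar greenhouse test on rice plants against blast disease; compounds applied over a range of concentrations, and the concentration giving 90% disease control was derived from the dose-response data.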

Another assay deals with T1, Scytalone dehydratase (Magnaporthe oryzae (strain 70-15 / FGSC 8958) (Rice blast fungus)(Pyricularia oryzae), UniProt P56221).
T1 sequence (P56221 whole entry): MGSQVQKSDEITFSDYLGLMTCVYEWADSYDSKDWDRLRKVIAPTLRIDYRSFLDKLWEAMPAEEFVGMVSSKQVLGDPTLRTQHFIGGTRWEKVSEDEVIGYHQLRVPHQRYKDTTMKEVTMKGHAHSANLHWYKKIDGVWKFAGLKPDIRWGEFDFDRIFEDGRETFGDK
More on the design: species or system Pyricularia grisea.

The structures appear in SMILES notation. In brackets after ≈: the same amount, converted by molar mass.

As a reminder, the Ki is a measure of affinity in units of concentration, obtained from inhibition or displacement. A lower Ki goes with a stronger hold on the target. In the assay on rice, `CCC(C#N)C(=O)N[C@H](C)COc1cc(F)ccc1F` (stereo partly drawn) came in with an ED90 greater than 200 µg/mL. For the same molecule, the affinity at Scytalone dehydratase, expressed as Ki, was 5.5 nM.
`CC(C)C(C#N)C(=O)N[C@H](C)[C@@H](Oc1cc(F)ccc1C#N)c1ccccc1` (stereo partly drawn): the ED90 in the assay on rice worked out at 25 µg/mL (≈ 65.9 µM). On Scytalone dehydratase, this molecule showed a Ki of 0.034 nM.
Molecule `CCC(C#N)C(=O)N[C@H](C)[C@@H](Oc1cc(Br)ccc1C#N)c1ccccc1` (stereo partly drawn) had an ED90 with rice of 50 µg/mL (≈ 117 µM). This molecule returned a Ki on Scytalone dehydratase of 0.034 nM.
Turning to `C[C@@H](NC(=O)C(C#N)C1CC1)[C@@H](Oc1cc(F)ccc1F)c1ccccc1` (stereo partly drawn), in the assay with rice, the ED90 was 2 µg/mL (≈ 5.4 µM). The Ki on Scytalone dehydratase is 0.014 nM.
For `CC(C)C(C#N)C(=O)N[C@H](C)[C@@H](Oc1cc(F)ccc1F)c1ccccc1` (stereo partly drawn) the same measures were 100 µg/mL (≈ 269 µM) and 0.076 nM.
On to `C[C@@H](NC(=O)C(C#N)C(C)(C)C)[C@@H](Oc1ccccc1C#N)c1ccccc1` (stereo partly drawn), for which the ED90 in the assay on rice was 200 µg/mL (≈ 533 µM). Moreover, the affinity at Scytalone dehydratase corresponds to a Ki of 0.14 nM.
Take `CC(C)C(C#N)C(=O)N[C@H](C)[C@@H](Oc1ccccc1C#N)c1ccccc1` (stereo partly drawn): in the assay on rice, the ED90 stood at 25 µg/mL (≈ 69.2 µM). Further, the Ki on Scytalone dehydratase is 0.038 nM.
On to `C[C@H](COc1cc(F)ccc1F)NC(=O)C(C#N)C1CC1` (stereo partly drawn), for which the ED90 with rice stood at 50 µg/mL (≈ 170 µM). Moreover, the affinity on Scytalone dehydratase, expressed as Ki, was 1.1 nM.
For `CCC(C#N)C(=O)N[C@H](C)[C@@H](Oc1cc(F)ccc1F)c1ccccc1` (stereo partly drawn), the ED90 with rice came out at 2 µg/mL (≈ 5.58 µM). Also, the Ki at Scytalone dehydratase stood at 0.02 nM.
In turn, `C[C@H](COc1cc(F)ccc1F)NC(=O)C(C#N)C(C)(C)C` (stereo partly drawn) registered an ED90 with rice of 6 µg/mL (≈ 19.3 µM).
Take `CCC(C#N)C(=O)N[C@H](C)[C@@H](Oc1ccccc1C#N)c1ccccc1` (stereo partly drawn): in the assay with rice, the ED90 was determined as 10 µg/mL (≈ 28.8 µM). On Scytalone dehydratase, this molecule had a Ki of 0.07 nM.
`CCC(C#N)C(=O)N[C@H](C)[C@@H](Oc1cc(Cl)ccc1C#N)c1ccccc1` (stereo partly drawn) gave an ED90 with rice of 10 µg/mL (≈ 26.2 µM). This molecule came in with a Ki at Scytalone dehydratase of 0.031 nM.
As for `C[C@H](COc1cc(F)ccc1F)NC(=O)[C@H](C#N)C(C)(C)C`, the affinity on Scytalone dehydratase corresponds to a Ki of 0.02 nM.
Regarding `CC(C)C(C#N)C(=O)N[C@H](C)COc1cc(F)ccc1F` (stereo partly drawn), the ED90 in the assay with rice came to 10 µg/mL (≈ 33.7 µM). In addition, on Scytalone dehydratase, affinity was put at a Ki of 0.27 nM.
In the case of `CCC(C#N)C(=O)N[C@H](C)[C@@H](Oc1cc(F)ccc1C#N)c1ccccc1` (stereo partly drawn), in the assay on rice, the ED90 came to 50 µg/mL (≈ 137 µM). The affinity at Scytalone dehydratase, expressed as Ki, was 0.021 nM.
